High-throughput results as filed in PubChem BioAssay.
RGS4 pot = RGS4 potentiators or activators, primary screen, cell-based, HEK293 M3R inducible RGS4, calcium flux. AID 463111, 2010. carbachol calcium flux Fluo4; active compounds read low. actives 0.92% (n = 310,000). B-score at 10 µM;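 active = B-score of the integrated calcium signal more than 4 SD below the library mean, with starting fluorescence not abnormally high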;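 note: negative B-score means reduced calcium response which marks RGS4 activation or potentiation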
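Detection: kinetic calcium fluorescence imaging with Fluo4-AM dye, 2 µM / Material: HEK293 cells with stable M3R and inducible RGS4 / Schedule: recording 10 s baseline at 1 Hz, 100 s post-agonist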
MrgX1 agonist = agonists of human MrgX1 receptor, primary screen, HEK293 cells, Fluo-4 calcium flux; Mas-related G-protein coupled receptor member X1 (Homo sapiens), Q96LB2; Fluo-4 calcium fluorescence, agonist mode; active compounds read high; B-score at 10 µM; actives 0.44% (n = 310,000); AID 588627, 2011;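 active = calcium response B-score plate-corrected fluorescence ratio at least 3 library SD, with starting fluorescence B-score inside 5 SD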
Target sequence (Q96LB2 whole entry, looked up): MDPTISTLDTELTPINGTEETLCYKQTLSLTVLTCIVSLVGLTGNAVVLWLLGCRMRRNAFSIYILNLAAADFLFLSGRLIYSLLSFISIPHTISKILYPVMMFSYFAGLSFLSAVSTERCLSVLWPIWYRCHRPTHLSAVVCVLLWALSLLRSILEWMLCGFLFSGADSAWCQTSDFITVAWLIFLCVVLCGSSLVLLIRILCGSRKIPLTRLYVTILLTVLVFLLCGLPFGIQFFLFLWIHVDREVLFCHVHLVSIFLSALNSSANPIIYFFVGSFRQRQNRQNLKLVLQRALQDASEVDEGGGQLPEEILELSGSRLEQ
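Test system: Stable human MrgX1 HEK293 cell line | Schedule: Overnight plating before 1 h dye loading | Read-out basis: Baseline-normalised fluorescence change ratio, B-scored | Detection: Kinetic calcium dye fluorescence, Fluo-4 NW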
MrgX1 antag = antagonists of human MrgX1 receptor, primary screen, HEK293 cells, Fluo-4 calcium flux; Mas-related G-protein coupled receptor member X1 (Homo sapiens), Q96LB2; BAM8-22 antagonism; active compounds read low; B-score at 10 µM; actives 1.3% (n = 310,000); AID 588676, 2011;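 active = calcium-response B-score plate-corrected more than 3 library SD below zero, starting fluorescence within 5 deviations, no agonist response on first addition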;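 note: peak minus trough fluorescence over baseline after final BAM8-22 challenge near maximal dose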
RGS4 block = RGS4 inhibitors, primary screen, cell-based, HEK293 M3R inducible RGS4, calcium flux; Regulator of G-protein signaling 4 (Homo sapiens), P49798; Fluo-4 calcium flux; active compounds read high; triggered by carbachol at its EC20; B-score at 10 µM; actives 0.45% (n = 310,000); AID 463165, 2010;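 active = B-score, a plate-corrected calcium signal, over three deviations above library mean, with baseline fluorescence within five deviations of library mean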;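 note: RGS4 expression induced by doxycycline in cells with stable M3 receptor; B-score is computed from the integrated fluorescence ratio over baseline after carbachol; higher B-score means a larger calcium signal and so more RGS4 inhibition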
MrgX1 allo act = positive allosteric modulators of MrgX1, primary screen, HEK293 cells, Fluo-4 calcium flux; FDSS; active compounds read high; B-score at 10 µM; actives 0.63% (n = 310,000);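 active = plate-corrected calcium response at least 3 library SD above typical, normal starting fluorescence, not activating the receptor alone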;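 note: compound read alongside a low EC10 to EC30 dose of BAM8-22 agonist; peak minus trough fluorescence over baseline measured at the second addition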
Numbers stand for hits; . = inactive; / = no result shown. Only some compounds are listed: those with a hit (about 3.5% of all), similar ones and a draw of the others.

SMILES	RGS4 pot	MrgX1 agonist	MrgX1 antag	RGS4 block	MrgX1 allo act
Cn1c(NC(=O)c2cc(Br)ccc2Cl)cc(=O)n(C)c1=O	.	.	.	.	.
Nc1cc(C(=O)O)ccc1N1CCCCCC1	.	.	.	.	.
CCC1(O)CC(C(=O)OC)=NN1C(=O)c1ccccc1 (configuration not stated)	.	.	.	.	.
Cc1ccc2c(C(=O)CN3CCOCC3)c(C)[nH]c2c1	.	.	.	.	.
Cc1cc(C)c(C(=O)COC(=O)c2ccc([N+](=O)[O-])o2)cc1C	-7.5	.	.	.	.
C#CCn1cc(Cl)cc(C(=O)Nc2ccccc2)c1=O	.	.	.	.	.
O=C1NCC(c2ccccc2)C1C(=O)N/N=C\c1ccc(-c2ccc(Cl)c(Cl)c2)o1 (configuration not stated)	.	.	.	9	.
COc1cc(/C=N/N=C(N)N)ccc1OCc1ccc(Cl)cc1	.	29.8	.	.	.
COc1ccc(NCc2ccc([N+](=O)[O-])s2)c(OC)c1	/	.	.	/	.
CCn1c(=O)c(=O)[nH]c2cc(C(=O)N(C)Cc3ccc(OC)c(F)c3)ccc21	.	.	.	.	.
Cc1nn2c(NCc3ccccn3)cc(C(C)C)nc2c1-c1ccccc1	.	.	.	.	.
Cc1cccc(NC2=C(NC(=O)c3ccccc3)C(=O)c3ccccc3C2=O)c1	.	.	.	.	10
CCCNC(=O)c1ccc(CN2CCc3ccccc3C2)cc1	-7.09	.	.	.	.
CCOC(=O)C1=C(CN2CCN(C(=O)c3ccco3)CC2)NC(=O)NC1c1ccc(Cl)cc1 (configuration not stated)	.	.	.	.	.
COc1ccc(/C=C2/SC(=S)N(CCC(=O)O)C2=O)cc1	.	31.3	.	.	.
CCC(C)N1CC(=O)N2C(c3ccc(OC)cc3OC)c3[nH]c4ccccc4c3C[C@H]2C1=O (some centres not stated)	.	.	.	.	.
COc1cc2c(cc1OC)C(c1ccccc1)N(S(C)(=O)=O)CC2 (configuration not stated)	.	.	.	.	.
COc1ccc(/C(C)=N/NC(=O)c2ccncc2)cc1	.	.	.	.	.
CCCCCCCCCCOC(=O)Cn1c(COc2cccc(C)c2)[n+](C)c2ccccc21	-8.5	.	-5.9	.	.
COc1ccc(CSC(=N)N)cc1[N+](=O)[O-]	.	39.5	.	.	.
CCCN(CCC)CCNC(=O)CN1C(=O)COc2ccc(S(=O)(=O)N3CCOCC3)cc21	.	.	.	.	.
CC1CC(C)CN(C(=O)c2ccc3c(c2NCCO)C(=O)c2ccccc2C3=O)C1 (configuration not stated)	.	.	.	.	13.9
COc1ccc(C2=NOC(Cn3nc(C(=O)NCC4CC4)cc3-c3ccccc3)C2)cc1 (configuration not stated)	.	.	.	.	7.89
CCOc1ccc(NS(=O)(=O)c2ccc(C(=O)NCC(c3cccs3)N3CCOCC3)cc2)cc1 (configuration not stated)	.	.	-6.54	.	.
CN(C)C(CNC(=O)c1c(F)cccc1Cl)c1ccco1 (configuration not stated)	.	.	.	.	.
CCN(CC)c1ccc(S(=O)(=O)N2CCOCC2)cc1NC(=O)COC(=O)/C=C/c1ccc(C)o1	-9.59	.	.	.	.
Cc1cc(=O)[nH]c(N/N=C/c2ccc(C)o2)n1	.	.	-6.56	.	.
Cc1nc(NC(=O)CSc2nnc(-c3ccccc3)c(-c3ccccc3)n2)c(Cl)cc1Cl	-7.2	.	.	.	.
O=C(NCc1nc(-c2ccc(C(F)(F)F)cc2)no1)Nc1ccc(OC(F)(F)F)cc1	.	.	.	.	.
